Most compounds without a hit are left out; they make up all but 10% or so of the library.
PMI activator: increases human mannose-6-phosphate isomerase activity; AID 1214; 0.005% of 190,000 active; purified human PMI, coupled resazurin fluorescence, 20 min; hits give high values; 1 = vehicle control, 0 substrate-free wells; activation factor at 20 µM; P34949;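 active = activation factor of 2 or more at 20 µM, relative to plate controls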
Target sequence (P34949 whole entry, looked up): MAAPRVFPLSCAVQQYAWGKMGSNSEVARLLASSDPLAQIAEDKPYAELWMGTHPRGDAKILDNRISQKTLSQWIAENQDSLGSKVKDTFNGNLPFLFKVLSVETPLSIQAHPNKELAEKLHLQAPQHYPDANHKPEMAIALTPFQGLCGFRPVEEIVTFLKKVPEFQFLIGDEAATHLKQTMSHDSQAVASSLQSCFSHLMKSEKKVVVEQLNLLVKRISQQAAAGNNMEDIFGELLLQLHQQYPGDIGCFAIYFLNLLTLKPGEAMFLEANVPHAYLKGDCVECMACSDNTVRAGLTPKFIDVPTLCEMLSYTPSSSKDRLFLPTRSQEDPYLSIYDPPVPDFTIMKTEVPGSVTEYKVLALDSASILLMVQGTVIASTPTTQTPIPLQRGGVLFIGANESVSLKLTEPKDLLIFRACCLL
WT yeast gro inh: growth inhibition of WT yeast, mitochondrial fusion screen. inhibition, % at 10 µM. 2.1% of 190,000 active. mitochondrial fusion phenotypic screen, WT strain; in the data active = inhibition above about 58%; tested in S. cerevisiae
PMI act hi M6P: PMI (human) activation, high substrate; coupled PMI enzyme assay, resazurin fluorescence, 20 min; hits give high values; 1 = untreated enzyme, 0 = substrate-free blank; AID 1216; 0.34% of 190,000 active; P34949; activation factor at 20 µM;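 active = activation factor of 2 or more at 20 µM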
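Material: human phosphomannose isomerase with PGI, G6PDH, diaphorase coupling enzymes. Quantity: 15 ng/mL PMI. Medium: HEPES pH 7.4 buffer with MgCl2 and Tween-20. Reagent: Near-saturating mannose-6-phosphate, 1.0 mM. Compound: 20 µM single dose. Times: enzyme reaction with compound 20 min at room temperature. Detection: resorufin fluorescence at Ex 544/Em 590 nm.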
Lmaj promast: inhibitors of Leishmania major promastigote growth; Leishmania major promastigotes, resazurin fluorescence viability; inhibition, % at 10 µM; 9% of 200,000 active; AID 1063; in the data active = inhibition above about 50%;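 note: promastigotes grown with compound for 44 hours at 28 °C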
Diaphorase act: activates diaphorase or chemically reduces, flagging diaphorase assay artifacts; Diaphorase/resazurin coupled assay, resorufin fluorescence, 16 min; hits give high values; 1 = vehicle wells, 0 = NADH-free wells; activation factor at 20 µM; 0.005% of 190,000 active;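 active = diaphorase activity raised at least twofold by the compound at 20 µM; inactive = activation factor below 2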
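Material: purified diaphorase enzyme from Clostridium kluyveri; Also added: 0.114 mM NADH and 0.1 mM resazurin, final amounts; Doses: single compound dose of 20 µM, 1% DMSO final; Times: 16 min enzyme reaction, ambient temperature; Detection: resorufin fluorescence, excitation 544 nm, emission 590 nm; Measure: increased resorufin signal from activators or reducing compounds.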
* marks the source's active call; other numbers are inactive results.

`COc1ccccc1Nc1nc(-c2sc(NC(=O)c3cccc(Cl)c3)nc2C)cs1` gave PMI activator 0.9, WT yeast gro inh 37, PMI act hi M6P 1, Lmaj promast 10 and Diaphorase act 0.8.
Screening CSCc1cc(N2CCCC2)nc(-c2ccccc2)n1 returned PMI activator 1, WT yeast gro inh 9, PMI act hi M6P 0.9, Lmaj promast 68* and Diaphorase act 0.9.
`COCC(=O)N(c1ccccc1)C(C)C(=O)OC` (stereo not drawn) gave PMI activator 1, WT yeast gro inh 13, PMI act hi M6P 1, Lmaj promast -4 and Diaphorase act 0.9.
For COc1ccc(Cc2[nH]n3c(=O)cc(C(C)C)nc3c2-c2ccccc2)cc1 the results were PMI activator 0.9, WT yeast gro inh 7, PMI act hi M6P 1, Lmaj promast 97* and Diaphorase act 0.9.
Screening CCOc1ccccc1N(CC(=O)Nc1ccc(S(=O)(=O)N2CCOCC2)cc1)S(=O)(=O)c1ccc(Cl)cc1 returned PMI activator 1, WT yeast gro inh -12, PMI act hi M6P 0.9, Lmaj promast 43 and Diaphorase act 0.8.
COc1cc(CNn2cn[nH]c2=S)cc(Cl)c1OCc1ccccc1 was read as PMI activator 0.9, WT yeast gro inh 31, PMI act hi M6P 1, Lmaj promast -4 and Diaphorase act 0.8.
`COC(=O)N/N=C/c1c(C)nn(-c2cccc(Cl)c2)c1Cl` gave PMI activator 0.8, WT yeast gro inh -3, PMI act hi M6P 0.9, Lmaj promast 26 and Diaphorase act 0.9.
`CCCCN(CC)CCCNC(=S)Nc1ccc2nc(N3CCN(CC)CC3)cc(C)c2c1` gave PMI activator 0.8, WT yeast gro inh -1, PMI act hi M6P 0.7, Lmaj promast 96* and Diaphorase act 1.3.
For Cc1noc(C)c1COc1cccc(C(=O)OC(C)C(=O)Nc2ccc3c(c2)OCO3)c1 (stereo not drawn) the results were PMI activator 0.9, WT yeast gro inh 13, PMI act hi M6P 0.9, Lmaj promast 59* and Diaphorase act 0.8.
Screening COc1ccc(NC(=S)N(CCCN2CCCCCC2)Cc2cccs2)cc1 returned PMI activator 0.9, WT yeast gro inh -4, PMI act hi M6P 0.9, Lmaj promast 97* and Diaphorase act 1.
For c1ccc(CN2CCN(c3nc(-c4ccccc4)nc4ccccc34)CC2)cc1 the results were PMI activator 1, WT yeast gro inh 54, PMI act hi M6P 1, Lmaj promast 68* and Diaphorase act 1.
`Cc1[nH]c2ccccc2c1SCCNC(=O)c1ccc(S(=O)(=O)N2CCCC2)cc1` gave PMI activator 1, WT yeast gro inh 9, PMI act hi M6P 0.9, Lmaj promast 99* and Diaphorase act 0.8.
`O=c1oc2ccccc2nc1/C=C(O)/C=C/c1ccc(F)cc1` gave PMI activator 1.2, WT yeast gro inh 34, PMI act hi M6P 1, Lmaj promast 61* and Diaphorase act 0.9.
Screening COc1ccccc1NC(=S)N(CCc1ccc(OC)c(OC)c1)Cc1ccccn1 returned PMI activator 1, WT yeast gro inh 6, PMI act hi M6P 1, Lmaj promast 4 and Diaphorase act 0.9.
For COc1cc(CNC(C)(C)C)cc(Br)c1OCc1cccs1 the results were PMI activator 1, WT yeast gro inh -6, PMI act hi M6P 1, Lmaj promast 86* and Diaphorase act 1.
CN(C)C(=O)C12CCC(C)(c3nc4ccccc4nc31)C2(C)C (stereo not drawn) was read as PMI activator 1, WT yeast gro inh 0, PMI act hi M6P 1.1, Lmaj promast -7 and Diaphorase act 1.
`CCCn1c(CC)nc([N+](=O)[O-])c1S(=O)(=O)c1ccccc1` gave PMI activator 0.9, WT yeast gro inh -1, PMI act hi M6P 0.9, Lmaj promast 100* and Diaphorase act 0.8.
Cc1ccc(S(=O)(=O)N2Cc3ccccc3CC2C(=O)Nc2ccc3c(c2)OCO3)cc1 (stereo not drawn) was read as PMI activator 0.9, WT yeast gro inh 17, PMI act hi M6P 0.9, Lmaj promast 100* and Diaphorase act 0.8.
Screening O=C(c1ccccc1)c1cccc(NC(=O)c2ccc(Br)o2)c1 returned PMI activator 0.9, WT yeast gro inh 31, PMI act hi M6P 0.9, Lmaj promast 97* and Diaphorase act 0.9.
Screening CCOC(=O)C1=C(C)N(CCCCCC(=O)O)C(=O)NC1c1ccccc1OC(=O)c1cccs1 (stereo not drawn) returned PMI activator 1, WT yeast gro inh 5, PMI act hi M6P 1, Lmaj promast -5 and Diaphorase act 0.9.
CCOC(=O)Nc1ccc2c(c1)ncn2C1CCCCC1 was read as PMI activator 0.8, WT yeast gro inh -1, PMI act hi M6P 0.9, Lmaj promast 84* and Diaphorase act 0.8.
Screening Cc1ccc(C(=O)NCCNc2ccc([N+](=O)[O-])cc2C(F)(F)F)cc1 returned PMI activator 0.9, WT yeast gro inh -2, PMI act hi M6P 1, Lmaj promast 81* and Diaphorase act 0.9.
`Cc1nc(C(F)(F)F)c(C(=O)N/N=C(\N)c2ccccn2)s1` gave PMI activator 0.8, WT yeast gro inh -35, PMI act hi M6P 1.1, Lmaj promast 96* and Diaphorase act 0.7.
For O=C(Nc1cccc(N2CCCC2)c1)c1cccs1 the results were PMI activator 0.7, WT yeast gro inh 10, PMI act hi M6P 0.8, Lmaj promast 86* and Diaphorase act 0.8.
Cc1cc2nc(N=C(N)N)nc(C)c2cc1C was read as PMI activator 1, WT yeast gro inh -8, PMI act hi M6P 1, Lmaj promast 100* and Diaphorase act 1.
Screening CC(C)N(C(=O)COC(=O)c1ccccc1C(=O)c1ccc(Cl)c([N+](=O)[O-])c1)C(C)C returned PMI activator 1, WT yeast gro inh 19, PMI act hi M6P 1, Lmaj promast 32 and Diaphorase act 0.8.
For Cn1c(SCC(=O)N2CCc3ccccc3C2)nnc1-c1ccncc1 the results were PMI activator 1.3, WT yeast gro inh -10, PMI act hi M6P 1.5, Lmaj promast 0 and Diaphorase act 1.1.
Screening COc1cc(/C=N/NC(=O)CCC(=O)NC2CCCCC2)ccc1C returned PMI activator 1, WT yeast gro inh 3, PMI act hi M6P 1, Lmaj promast -1 and Diaphorase act 1.
Cc1ccc(S(=O)(=O)C2(C(=O)N3CCN(c4cc(C)ccc4C)CC3)CC2)cc1 was read as PMI activator 0.9, WT yeast gro inh 28, PMI act hi M6P 0.9, Lmaj promast 72* and Diaphorase act 0.7.
`COc1cccc(CN2CCN(Cc3ccc4c(NC(C)=O)cccc4n3)CC2CCO)c1` (stereo not drawn) gave PMI activator 0.9, WT yeast gro inh -1, PMI act hi M6P 0.9, Lmaj promast -6 and Diaphorase act 0.7.
Screening Cc1ccc(NC(=O)CCC(=O)OCC(=O)c2ccc(Oc3ccc([N+](=O)[O-])cc3)cc2)cc1C returned PMI activator 0.9, WT yeast gro inh 66*, PMI act hi M6P 1, Lmaj promast -10 and Diaphorase act 0.8.

Assay outcomes (PubChem)
